The text below walks through data of PubChem BioAssay AID492966 (Southern Research Specialized Biocontainment Screening …, 2010).

For orientation: IC50 means the concentration at which inhibition is half-maximal.

The structures appear in SMILES notation. The source made the active and inactive calls.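 How the source made its calls: active means compounds that block at least half of the virus-caused cell damage; inactive means the rest.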

The test system of this experiment is HEp-2 RSV Long CPE inhibition, luminescence. The experiment can be described thus: antiviral activity against RSV Long – cell-based, HEp-2, luminescence, synthesized compounds, set 3, dose response (AID 492966). The method in brief: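 System: HEp-2 cells infected with respiratory syncytial virus strain Long; also added: RSV strain Long at multiplicity of infection 0.45; incubation: compound and virus exposure six days at 37 °C; measured by: luminescence-based cytopathic effect measurement; control set: uninfected cell-only wells and infected virus-only wells, per plate; replication: each concentration tested in triplicate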

On to `O=C(Nc1ccc(Cl)cc1Cl)[C@@H]1CCCN1S(=O)(=O)c1cccc2cccnc12`, for which the IC50 was > 50 µM (inactive). With `Cc1ccccc1NC(=O)[C@@H]1CCCN1S(=O)(=O)c1cccc2cccnc12`, the IC50 was 16.5 µM.

Regarding `Cc1ccc(NC(=O)[C@@H]2CCCN2S(=O)(=O)c2cccc3cccnc23)cc1`, the IC50 is > 50 µM (inactive).
